This is an account of results in article PMC7616001 (Journal of medicinal chemistry, 2022).

Read-outs that look alike come from different tables or passages of the source.

The nature of data set [1]: Cyclic voltammetry. Type of data set: physicochemical. The settings on record: acetonitrile, 0.1 M NEt4BF4.
The subject of data set [2] is ROS level in HeLa cells. Description: H2DCF-DA intracellular ROS assay. Type of data set: cell-based, human. The settings on record: 10 μM, 1-8 h. In a few lines:
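HeLa plated at 10 × 10^3 per well, grown overnight, then exposed to 10 μM test compound for 1, 2, 4 or 8 h. Washed with PBS and loaded with 10 μM H2DCF‑DA for 30 min. Washed again, phenol red‑free DMEM added, fluorescence read immediately. Three biological replicates.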

The test system of data set [3] is HeLa. As to conditions: read-out: IC50 HeLa; 72 h continuous exposure, MTT assay; cited from earlier work.
The test system of data set [4] is A2780. The settings on record: cited from earlier work.
The conditions of data set [5]: cited from earlier work.
The test system of data set [6] is HeLa. Put plainly: MTT assay, 72 h continuous exposure, HeLa cells. As to conditions: read-out: IC50 HeLa; 72 h continuous exposure, MTT assay. Type of data set: cell-based, human. In short, it runs like this: (§1)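 Ovarian lines grown in RPMI with 10% FBS and 1% penicillin/streptomycin; A2780Cis kept on 2 μM cisplatin 3 days each week. HeLa grown in DMEM with the same supplements. 3 × 10^3 cells/well, overnight, then serial dilutions of DMSO stocks (final DMSO ≤0.1%); cisplatin stock in PBS. 72 h continuous exposure, MTT 0.5 mg/mL 3 h, formazan in DMSO, A570 normalised to untreated. IC50 from curves; ≥3 independent experiments.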
(Tetrazolium assays rely on reduction of a dye to a coloured formazan, in cell work by metabolically active cells.)

The test system of data set [7] is A2780. Put plainly: MTT assay, 72 h continuous exposure, A2780 cells. In kind it is cell-based, human. As to conditions: read-out: IC50 A2780; 72 h continuous exposure, MTT assay. In short, it runs like this:
as §1

Data set [8] has as its system A2780cis. Description: MTT assay, 72 h continuous exposure, cisplatin-resistant A2780Cis cells. Type of data set: cell-based, human. The settings on record: read-out: IC50 A2780cis; 72 h continuous exposure, MTT assay. In a few lines:
as §1

The subject of data set [9] is HeLa. Description: 72 h crystal violet. In kind it is cell-based, human. As to conditions: HeLa and A2780, 72 h. In short, it runs like this:
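Seeding and dosing as for MTT: 3 × 10^3 cells/well, overnight, final DMSO ≤0.1%, 72 h exposure. Wells washed with PBS and fixed in 4% paraformaldehyde for 15 min. Crystal violet stained, dried, dissolved in 96% ethanol and A570 read. IC50 derived from dose–response curves.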

Data set [10] has as its system HeLa cells. Put plainly: Intracellular distribution between nucleus and cytoplasm, ICP-MS. As to conditions: 10 μM, 24 h exposure. Type of data set: cell-based, human. In short, it runs like this:
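5 × 10^6 HeLa per 100 mm plate, grown overnight. Exposed 24 h to 10 μM test compound, with 10 μM cisplatin as comparator. PBS‑washed, trypsinised, counted. Nuclear and cytoplasmic fractions isolated with a commercial kit. Protein measured by BCA assay, metal by ICP‑MS. Three experiments of ≥3 replicates.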

In data set [11] the test system is HeLa cells. Put plainly: Annexin-V/PI dual staining flow cytometry. The settings on record: 10 μM (0.7 × IC50/24h). In kind it is cell-based, human.
The subject of data set [12] is PARP, p53, cleaved caspase 3 in HeLa cells. Description: Western blot of apoptosis-related marker proteins. In kind it is cell-based, human. As to conditions: 24 h, cisplatin 10 μM, 1 at 1/4 × IC50 to IC50. In a few lines:
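~2 million HeLa per 60 mm dish, grown to 80–90% confluency, treated 24 h at 10, 20 or 40 μM. Lysed in RIPA buffer with protease inhibitors. Membranes blocked with 2% skim milk in 0.1% Tween 20 for 30 min. Primary antibody 1:1000 overnight at 4 °C; HRP secondary antibody.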
For orientation: Immunoblotting shows a protein as a band on a membrane.

Data set [13] has as its system MEF-Bax/Bak^+/+ and MEF-Bax/Bak^−/− cell lines. Description: Cytotoxicity in MEF-Bax/Bak+/+ versus MEF-Bax/Bak−/− cells. Type of data set: cell-based, murine.
For data set [14], the system named is A2780cis. The settings on record: A2780Cis versus wild-type A2780; cited from earlier work.
The mark [15] stands for this setting: read-out: IC50 in A2780 cells, reported antitumor activities.

As to `O=C(CC(=O)C(F)(F)F)[c-]1cccc1.[Fe+2].c1cc[cH-]c1` [Compound L1, 4,4,4-trifluoro-1-ferrocenylbutane-1,3-dione], the “oxidation potential (vs Fc^+/0)” value in [1] was found to be 287 mV. Moreover, the “intracellular ROS level (H2DCF-DA)” value in data set [2] is recorded as “unable to elevate the level of intracellular ROS”. Further, the IC50 (in general, the midpoint of a concentration-inhibition curve) in data set [3] is 23 µM; in [4] (read-out: IC50 A2780, 72 h, MTT assay), 11.4 ± 2 µM. The pKa (as a rule, the pH at which an ionisable group is half protonated) in data set [5] is 6.5.

With `N.N.[Cl][Pt][Cl]` [cisplatin, reference compound], the values for the IC50 in [6], in data set [7] and in data set [8] were 3000 ± 100 nM, 800 ± 100 nM and 6.7 ± 0.1 µM, respectively. The “IC50 from CV assay compared to IC50 from MTT assay” value in data set [9] is listed as “comparable”. The “metal content in nuclear fraction relative to cytoplasmic fraction” value in data set [10] is “equally distributed between the cytoplasm and nucleus”. In data set [11], the “AV^+/PI^− cells (early apoptosis)” value was determined as 13.4%. In addition, the “apoptosis markers (PARP cleavage, p53, cleaved caspase 3)” value in data set [12] was “cleavage of PARP and sharp upregulation of P53 and cleaved caspase 3”. Besides, the “IC50 in MEF-Bax/Bak^−/− compared to MEF-Bax/Bak^+/+ cells” value in [13] came to 2.5 fold. In addition, the “resistance factor, RF” value in data set [14] is listed as 9.7.

Regarding `O=C1[O][Pt]2([NH][C@@H]3CCCC[C@H]3[NH]2)[O]C1=O` [oxaliplatin, reference compound], the IC50 in data set [6] was determined as 2100 ± 300 nM.

As for “[Ru(η^6-arene)(PTA)-(4,4,4-trifluoro-1-(4-chlorophenyl)-1,3-butanedionato)]”, the IC50 in data set [4] (setting [15]) is 34.8 µM.

On to [Ru(η^6-arene)Cl(curcuminato)], for which the IC50 in data set [4] (setting [15]) is 23.4 µM.
